Screening results as filed in PubChem BioAssay.
Rows were chosen to be rich in hits. Some 3.7% of all compounds tested hit in one or more screens of this group.
KCNQ1 pot: human KCNQ1 channel potentiation or activation; P51787; CHO-K1 KCNQ1, thallium flux FluxOR fluorescence; active compounds read high; B-score at 10 µM; actives 0.35% (n = 310,000);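 active = fluorescence ratio B-score, a plate-corrected score, at least three library SD, with initial intensity B-score within 5 SD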
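Doses: Single concentration per compound, DMSO matched to controls | Test system: KCNQ1-transfected CHO-K1 cells | Timing: 90 min dye loading and 20 min compound exposure, both at room temperature | Measured by: Kinetic FluxOR thallium fluorescence, 10-s 1-Hz baseline, 110-s post-stimulus read | Medium: Assay buffer with matched DMSO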
hERG rescue: shields human hERG channel from block by proarrhythmic agents. CHO-hERG, FluxOR thallium flux, dofetilide IC70 present. activation (rescue from dofetilide block), less the hit threshold, % at 10 µM. actives 0.51% (n = 310,000);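 active = activation above the mean of controls blocked by dofetilide plus 5 SD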;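 note: thallium influx through hERG after potassium depolarization seen as dye fluorescence rise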
KCNK9 block: human KCNK9 channel inhibition | Q9NPC2 | HEK293 KCNK9, FluxOR thallium flux fluorescence; active compounds read low | B-score at 10 µM | actives 1.2% (n = 310,000) | AID 488922;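 active = ratio B-score over 3 SD below the library mean, with starting fluorescence within 5 SD of its mean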;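 note: negative B-score means less thallium flux so channel inhibition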
KCNQ1 inh: inhibitors of human KCNQ1 potassium channel; B-score at 10 µM; AID 2642; CHO-K1 KCNQ1, FluxOR thallium flux fluorescence; active compounds read high; actives 1.3% (n = 310,000);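 active = compounds whose thallium flux B-score, printed positive for inhibition, exceeds three library SD while starting fluorescence stays within three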;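 note: channel opened by potassium depolarization with thallium stimulus after 20 min compound exposure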
KCNK3 inh: human KCNK3 channel inhibition, primary screen. O14649. CHO-KCNK3 thallium flux, FluxOR fluorescence; active compounds read low. B-score at 10 µM. actives 0.84% (n = 340,000). AID 602410;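 active = B-score under library mean minus 4 SD, starting fluorescence ratio at most library mean plus 5 SD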;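 note: more negative B-score means stronger inhibition of thallium flux through KCNK3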
Target sequence (O14649 whole entry, looked up): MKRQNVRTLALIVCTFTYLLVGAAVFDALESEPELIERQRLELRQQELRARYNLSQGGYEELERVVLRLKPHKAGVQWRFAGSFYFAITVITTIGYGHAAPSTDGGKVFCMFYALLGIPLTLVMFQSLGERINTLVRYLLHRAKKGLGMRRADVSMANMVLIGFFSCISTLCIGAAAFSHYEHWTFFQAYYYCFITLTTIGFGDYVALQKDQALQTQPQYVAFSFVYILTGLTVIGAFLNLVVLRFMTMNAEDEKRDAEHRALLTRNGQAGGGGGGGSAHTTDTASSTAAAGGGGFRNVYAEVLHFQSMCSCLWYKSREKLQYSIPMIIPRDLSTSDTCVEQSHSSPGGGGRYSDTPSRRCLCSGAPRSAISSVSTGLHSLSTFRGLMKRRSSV
Kir21 block: Kir2.1 (mouse) channel inhibition | P35561 | HEK293-Kir2.1, FluxOR thallium flux fluorescence; active compounds read low | B-score at 10 µM | actives 0.85% (n = 310,000) | AID 1672;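 active = fluorescence ratio B-score at or below minus 3 SD of library scores, with starting-brightness B-score within 2 SD, cut at about -4.2 in these data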;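 note: channel flux triggered by added potassium and thallium sulfate stimulus; B-score of peak minus minimum fluorescence over baseline after thallium stimulus; more negative B-score means stronger Kir2.1 block with less thallium influx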
Target sequence (P35561 whole entry, looked up): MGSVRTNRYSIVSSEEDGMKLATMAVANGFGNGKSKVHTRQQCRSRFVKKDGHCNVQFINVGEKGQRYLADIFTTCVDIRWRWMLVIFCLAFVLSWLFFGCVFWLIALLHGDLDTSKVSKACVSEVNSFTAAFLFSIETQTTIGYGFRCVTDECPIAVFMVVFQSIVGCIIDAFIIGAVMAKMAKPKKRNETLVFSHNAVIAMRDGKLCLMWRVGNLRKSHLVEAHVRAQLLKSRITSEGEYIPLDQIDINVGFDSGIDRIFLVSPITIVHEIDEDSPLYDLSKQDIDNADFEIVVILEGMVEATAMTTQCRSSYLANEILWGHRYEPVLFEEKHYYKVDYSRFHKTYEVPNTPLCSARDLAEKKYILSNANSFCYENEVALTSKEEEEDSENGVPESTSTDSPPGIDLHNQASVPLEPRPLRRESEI
KCNQ1 inh valid: human KCNQ1 channel inhibition, validation assay; AID 588353; shares compounds with KCNQ1 inh; actives 93% (n = 1,600); inhibition, % at 10 µM; KCNQ1 cell line, FluxOR thallium flux fluorescence;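 active = primary screen active, with duplicate mean exceeding buffer control mean plus 3 SD of buffer wells, cut at about 28% in these data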
CHO Tl flux: counter-screen for KCNQ1 inhibitors: effect in parental CHO cells | shares compounds with KCNQ1 inh | parental CHO-K1, FluxOR thallium flux fluorescence ratio; active compounds read low; zero means no signal rise above baseline | fluorescence ratio (Tl flux) at 10 µM | actives 21% (n = 1,600) | AID 588366;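 active = mean of duplicate thallium-flux fluorescence ratios in parental host cells more than 5 SD below the buffer control mean, cut at about 0.38 in these data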;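 note: ratio is peak minus minimum fluorescence divided by baseline fluorescence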
KCNQ1 APC inh: blocks human KCNQ1 current in automated patch clamp; shares compounds with KCNQ1 inh; KCNQ1-CHO cells; calls only at 10 µM; actives 20% (n = 490); AID 624120;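 active = KCNQ1 current drop exceeding 3 SD of negative control wells, seen in both duplicate runs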;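 note: steady state current during a 2 s step from -80 to +40 mV; negative values mean current inhibition and positive values mean potentiation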
KCNQ2 spec: rat KCNQ2 inhibition in KCNQ1 inhibitor specificity screen. AID 651746. shares compounds with KCNQ1 inh. actives 71% (n = 1,600). inhibition, % at 10 µM. KCNQ2 cells, FluxOR thallium flux fluorescence;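 active = mean percent inhibition of the KCNQ2 thallium signal more than 5 SD above the buffer-only control wells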;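 note: KCNQ2 expressed in CHO cells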
KCNQ1-KCNE1 inh: selectivity of KCNQ1 inhibitors: inhibition of human KCNQ1/KCNE1 channel; shares compounds with KCNQ1 inh; KCNQ1/KCNE1 cells, FluxOR thallium flux fluorescence; inhibition, % at 10 µM; actives 77% (n = 1,600);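 active = mean percent inhibition of duplicate wells above the buffer-only control mean plus 3 SD of those controls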
Of the large screens only hits and unclear results are named; the others gave an inactive call (follow-up assays come after a bar, where shown).

COc1ccc(OC)c(S(=O)(=O)N2CCC(C(=O)Nc3ccccc3)CC2)c1	none
O=C(CS(=O)(=O)c1c[nH]c2ccccc12)N1CCc2ccccc21	none
COCCCNC(=O)CN1C(=O)COc2ccc(S(=O)(=O)N3CCOCC3)cc21	none
Cc1csc(NC(=O)C(Cc2ccccc2)n2cccc2)n1 (stereo not drawn)	KCNQ1 inh 13 | KCNQ1 inh valid 54.5 | CHO Tl flux inactive | KCNQ2 spec 61.7% | KCNQ1-KCNE1 inh 86.0%
Cc1ccc(Nc2cc(C)c3c(O)cccc3n2)cc1C	none
CCOC(=O)c1c(C)[nH]c(C(=O)OCC(=O)N(C)CC(=O)Nc2ccccc2Cl)c1C	none
Cc1ccc(/C=C2\C(=O)ON=C2c2ccccc2)o1	none
S=C(NCCNC(=S)Nc1ccccc1Cl)Nc1ccccc1Cl	KCNQ1 inh 7 | KCNQ1 inh valid 62 | CHO Tl flux inactive | KCNQ2 spec 82% | KCNQ1-KCNE1 inh inactive
Cc1ccc2c(c1)S(=O)(=O)c1ccc3ccccc3c1N2	none (no result: KCNQ1 pot, hERG rescue, KCNK9 block, KCNQ1 inh, Kir21 block)
COc1ccc(CC(=O)Nc2ccc(C(N)=O)cc2)cc1	none
CC(=O)c1ccc(NC(=O)Nc2cccc(Cl)c2)cc1	KCNQ1 inh 8 | KCNQ1 inh valid 88.0 | CHO Tl flux inactive | KCNQ1 APC inh inactive | KCNQ2 spec 60.7% | KCNQ1-KCNE1 inh inactive
CCOC(=O)Cc1c(Sc2ccccc2)c2ccccc2n1C	KCNK9 block -8, KCNQ1 inh 7 | KCNQ1 inh valid 94 | CHO Tl flux inactive | KCNQ1 APC inh inactive | KCNQ2 spec 88% | KCNQ1-KCNE1 inh 114%
CCN1C(=O)CC(N2CCC(c3nc4ccccc4[nH]3)CC2)C1=O (stereo not drawn)	KCNQ1 inh 6 | KCNQ1 inh valid 32 | CHO Tl flux inactive | KCNQ2 spec inactive | KCNQ1-KCNE1 inh 73%
O=C(Nc1ccccc1)Nc1ccccc1NS(=O)(=O)c1cccs1	KCNQ1 inh 10 | KCNQ1 inh valid 64.0 | CHO Tl flux inactive | KCNQ2 spec 63.7% | KCNQ1-KCNE1 inh inactive
Cc1ccc(OCC(=O)NC(=S)Nc2ccc(Br)c(C)n2)cc1	none
CCCc1ccc(C(C)NC(=S)NC2CCCCC2)cc1 (stereo not drawn)	KCNQ1 inh 6 | KCNQ1 inh valid 46 | CHO Tl flux inactive | KCNQ2 spec inactive | KCNQ1-KCNE1 inh inactive
O=S(=O)(c1cccc2cccnc12)N1CCOCC1	none
c1ccc(Cn2nnnc2C(c2cccnc2)N2CCN(C3CCCCC3)CC2)cc1 (stereo not drawn)	KCNQ1 inh 8 | KCNQ1 inh valid 39.0 | CHO Tl flux inactive | KCNQ2 spec 64.0% | KCNQ1-KCNE1 inh 37.5%
O=C(O)c1cc(=S)nc[nH]1	none (no result: KCNQ1 pot, hERG rescue, KCNK9 block, KCNQ1 inh, Kir21 block)
CCN(CC)C(=O)C1c2ccccc2Oc2ccccc21	KCNQ1 inh 16 | KCNQ1 inh valid inactive | CHO Tl flux inactive | KCNQ2 spec 77.3% | KCNQ1-KCNE1 inh 71.0%
c1ccc(Cn2ncc3c(N4CCN(C(c5ccccc5)c5ccccc5)CC4)ncnc32)cc1	hERG rescue 9.4, KCNQ1 inh 10 | KCNQ1 inh valid active | CHO Tl flux 0.38 | KCNQ2 spec inactive | KCNQ1-KCNE1 inh inactive
Cc1ccc(S(=O)(=O)NCc2ccncc2)c(C)c1C	KCNQ1 inh 7 | KCNQ1 inh valid 55.5 | CHO Tl flux inactive | KCNQ2 spec inactive | KCNQ1-KCNE1 inh inactive
COC(=O)C1CCCCN1C(=O)c1cc(COc2cccc3cnccc23)on1 (stereo not drawn)	KCNQ1 inh 9 | KCNQ1 inh valid 25 | CHO Tl flux inactive | KCNQ2 spec 75% | KCNQ1-KCNE1 inh inactive
CC1CCN(CCCNC(=O)c2ccc3c(=O)n(Cc4ccc(Cl)cc4)c(=S)[nH]c3c2)CC1	KCNQ1 inh 7 | KCNQ1 inh valid inactive | CHO Tl flux inactive | KCNQ2 spec inactive | KCNQ1-KCNE1 inh inactive
O=C(COC(=O)C1CCN(c2ccc(C(F)(F)F)cn2)CC1)c1cccc(Br)c1	none
C=CCn1c(=O)[nH]c2nc3cc(N=CN(C)C)c(C)cc3nc2c1=O	KCNQ1 inh 8 | KCNQ1 inh valid 102.0 | CHO Tl flux 0.285 | KCNQ2 spec inactive | KCNQ1-KCNE1 inh 152.0%
Cc1cc(NCC2CCCCC2)nc2ccccc12	KCNQ1 inh 7 | KCNQ1 inh valid 68.0 | CHO Tl flux inactive | KCNQ2 spec inactive | KCNQ1-KCNE1 inh 66.5%
COc1ccc(-c2cc(C(=O)N3CCN(c4ccccc4F)CC3)c3ccccc3n2)c(OC)c1	KCNQ1 inh 7 | KCNQ1 inh valid 110.5 | CHO Tl flux inactive | KCNQ1 APC inh inactive | KCNQ2 spec inactive | KCNQ1-KCNE1 inh 176.0%
C=CCN(c1ccccc1)S(=O)(=O)c1ccc2c(c1)NC(=O)C(C)S2 (stereo not drawn)	none
C=CCOn1c(=O)c(-c2ccc(F)cc2)[n+]([O-])c2ccccc21	none
Oc1ccc(NC(=S)N=Nc2c(O)[nH]c3ccc(Br)cc23)cc1	KCNQ1 inh 7 | KCNQ1 inh valid 108.5 | CHO Tl flux inactive | KCNQ1 APC inh inactive | KCNQ2 spec 75.3% | KCNQ1-KCNE1 inh 158.5%
O=C(c1cc2ccccc2o1)N(Cc1ccco1)Cc1cccs1	KCNQ1 inh 7 | KCNQ1 inh valid 120 | CHO Tl flux 0.36 | KCNQ2 spec 91% | KCNQ1-KCNE1 inh 190%
O=C(N/N=C/c1ccc(OC2CSC2)cc1)c1ccccc1	none
CSc1cccc(NC(=O)Nc2ccc(Cl)cc2)c1	KCNQ1 inh 17 | KCNQ1 inh valid 68.5 | CHO Tl flux inactive | KCNQ2 spec 60.7% | KCNQ1-KCNE1 inh 43.5%
